Data on 1 compound can be found in ChEMBL document CHEMBL3797037, “Kinetically Selective Inhibitors of Human Carbonic Anhydrase Isozymes I, II, VII, IX, XII, and XIII” (J Med Chem, 2016).

Calls of active or inactive are those of the source. The calls are words filed in the database; no cut-off is given here.

One assay addresses Carbonic anhydrase 1 (Homo sapiens, UniProt P00915). In words: Binding affinity to human recombinant CA1 expressed in Escherichia coli by fluorescence-based thermal shift assay.
Another assay has as its target Carbonic anhydrase 2 (Homo sapiens, UniProt P00918). Nature of the assay: Binding affinity to human recombinant CA2 expressed in Escherichia coli by fluorescence-based thermal shift assay.
Assay [1] addresses T1, Carbonic anhydrase 7 (Homo sapiens, UniProt P43166). Nature of the assay: Binding affinity to human recombinant CA7 assessed as dissociation rate constant after 30 secs by surface plasmon resonance assay.
Assay [2] deals with T1, Carbonic anhydrase 7. Nature of the assay: Binding affinity to human recombinant CA7 after 30 secs by surface plasmon resonance assay.
In assay [3] the target is T1, Carbonic anhydrase 7. In words: Binding affinity to human recombinant CA7 by fluorescence-based thermal shift assay.
Assay [4] deals with T2, Carbonic anhydrase 9 (Homo sapiens, UniProt Q16790). Nature of the assay: Binding affinity to human recombinant CA9 catalytic domain assessed as association rate constant after 30 secs by surface plasmon resonance assay. An outline of the steps:
(§1)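 SPR kinetics at 25 °C on amine-coupled isozyme surfaces, with immobilization protein level and acetate coupling pH set per isozyme. Running buffer PBST, pH 7.4, with 2 % DMSO. Ligands run as 2-fold series from 15.6 to 2000 nM at 30 or 90 µL/min, with 30 s association and 180 s dissociation.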
Background: In SPR one partner is held on a chip, and binding of the other changes the refractive index at the surface.

Assay [5] concerns the target T2, Carbonic anhydrase 9. In words: Binding affinity to human recombinant CA9 catalytic domain after 30 secs by surface plasmon resonance assay. An outline of the steps:
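SPR kinetics at 25 °C on amine-coupled isozyme surfaces, with immobilization protein level and acetate coupling pH set per isozyme. Running buffer PBST, pH 7.4, with 2 % DMSO.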

Assay [6] addresses T2, Carbonic anhydrase 9. Nature of the assay: Binding affinity to human recombinant CA9 catalytic domain by fluorescence-based thermal shift assay.
For assay [7], the target named is T3, Carbonic anhydrase 12 (Homo sapiens, UniProt O43570). Nature of the assay: Binding affinity to human recombinant CA12 catalytic domain after 30 secs by surface plasmon resonance assay.
T3 sequence (O43570 whole entry, the tested form may be a part): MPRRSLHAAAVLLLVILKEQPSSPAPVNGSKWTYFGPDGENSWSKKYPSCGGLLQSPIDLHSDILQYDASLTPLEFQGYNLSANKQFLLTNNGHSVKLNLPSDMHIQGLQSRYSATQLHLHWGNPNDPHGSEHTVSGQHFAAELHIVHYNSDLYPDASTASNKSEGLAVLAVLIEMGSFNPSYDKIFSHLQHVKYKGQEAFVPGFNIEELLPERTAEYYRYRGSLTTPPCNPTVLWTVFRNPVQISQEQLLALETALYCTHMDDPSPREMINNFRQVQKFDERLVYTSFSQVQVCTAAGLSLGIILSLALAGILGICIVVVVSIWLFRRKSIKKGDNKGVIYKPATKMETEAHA
The target in assay [8] is T3, Carbonic anhydrase 12. In words: Binding affinity to human recombinant CA12 catalytic domain by fluorescence-based thermal shift assay.
For assay [9], the target named is T4, Carbonic anhydrase 13 (Homo sapiens, UniProt Q8N1Q1). In words: Binding affinity to human recombinant CA13 by fluorescence-based thermal shift assay.
Target sequence in this assay (Q8N1Q1 whole entry): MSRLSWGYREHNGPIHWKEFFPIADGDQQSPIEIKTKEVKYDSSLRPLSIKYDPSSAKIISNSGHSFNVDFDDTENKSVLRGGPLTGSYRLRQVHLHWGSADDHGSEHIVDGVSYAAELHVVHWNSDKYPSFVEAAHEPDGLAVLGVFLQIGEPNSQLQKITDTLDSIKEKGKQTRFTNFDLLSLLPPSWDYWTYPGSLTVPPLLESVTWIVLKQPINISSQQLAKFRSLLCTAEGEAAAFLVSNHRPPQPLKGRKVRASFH
Assay [10] deals with T4, Carbonic anhydrase 13. Nature of the assay: Slow rate dissociation at human recombinant CA13 after 30 sec by surface plasmon resonance assay. An outline of the steps:
as §1
Target sequence in this assay (Q8N1Q1 whole entry, looked up): as the sequence (Q8N1Q1 whole entry) above

Assay [11] addresses T2, Carbonic anhydrase 9. In words: Binding affinity to human recombinant CA9 catalytic domain assessed as association rate constant at pH 6 by surface plasmon resonance assay. An outline of the steps: (§2)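 pH-dependence SPR on CA IX or CA XII catalytic domain surfaces, using a denatured-protein reference. Buffers were 50 mM sodium phosphate, 150 mM NaCl, 0.05 % Tween-20 and 2 % DMSO at pH 6.0, 7.0 or 8.0. Ligands ran as 2-fold series (62.5–2000 or 31.3–1000 nM) with 60 s injection and 90–360 s dissociation. Triplicates used a new surface each time. KD = kd/ka from the kinetic fit.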

Assay [12] deals with T2, Carbonic anhydrase 9. In words: Binding affinity to human recombinant CA9 catalytic domain assessed as dissociation rate constant at pH 6 by surface plasmon resonance assay. The method, boiled down: as §2
The target in assay [13] is T2, Carbonic anhydrase 9. Nature of the assay: Binding affinity to human recombinant CA9 catalytic domain assessed as dissociation constant calculated from kinetic parameters at pH 6 by surface plasmon resonance assay. An outline of the steps:
as §2

Assay [14] has as its target T3, Carbonic anhydrase 12. In words: Binding affinity to human recombinant CA12 catalytic domain assessed as dissociation constant calculated from saturation signal at pH 6 by surface plasmon resonance assay.
Assay [15] concerns the target T3, Carbonic anhydrase 12. Nature of the assay: Binding affinity to human recombinant CA12 catalytic domain assessed as dissociation constant calculated from saturation signal at pH 7 by surface plasmon resonance assay.
Assay [16] deals with T2, Carbonic anhydrase 9. In words: Binding affinity to human recombinant CA9 catalytic domain assessed as association rate constant at pH 7 by surface plasmon resonance assay. The method, boiled down: as §2
The target in assay [17] is T2, Carbonic anhydrase 9. Nature of the assay: Binding affinity to human recombinant CA9 catalytic domain assessed as dissociation rate constant at pH 7 by surface plasmon resonance assay. The method, boiled down: as §2
Assay [18] deals with T2, Carbonic anhydrase 9. Nature of the assay: Binding affinity to human recombinant CA9 catalytic domain assessed as dissociation constant calculated from kinetic parameters at pH 7 by surface plasmon resonance assay. The method, boiled down: as §2
In assay [19] the target is T2, Carbonic anhydrase 9. In words: Binding affinity to human recombinant CA9 catalytic domain assessed as association rate constant at pH 8 by surface plasmon resonance assay. The method, boiled down: as §2
The target in assay [20] is T2, Carbonic anhydrase 9. In words: Binding affinity to human recombinant CA9 catalytic domain assessed as dissociation rate constant at pH 8 by surface plasmon resonance assay. An outline of the steps: as §2
In assay [21] the target is T2, Carbonic anhydrase 9. In words: Binding affinity to human recombinant CA9 catalytic domain assessed as dissociation constant calculated from kinetic parameters at pH 8 by surface plasmon resonance assay. The method, boiled down: as §2
For assay [22], the target named is T3, Carbonic anhydrase 12. In words: Binding affinity to human recombinant CA12 catalytic domain assessed as dissociation constant calculated from saturation signal at pH 8 by surface plasmon resonance assay.

T1 sequence (P43166 whole entry): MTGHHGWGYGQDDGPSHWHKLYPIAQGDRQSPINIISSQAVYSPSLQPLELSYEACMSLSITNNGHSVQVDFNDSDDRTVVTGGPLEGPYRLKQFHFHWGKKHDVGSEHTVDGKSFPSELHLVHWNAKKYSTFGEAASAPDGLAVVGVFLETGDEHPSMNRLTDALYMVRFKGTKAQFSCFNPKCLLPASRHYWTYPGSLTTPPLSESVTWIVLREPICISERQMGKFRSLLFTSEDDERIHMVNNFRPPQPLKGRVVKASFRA
Carbonic anhydrase 1, sequence (P00915 whole entry): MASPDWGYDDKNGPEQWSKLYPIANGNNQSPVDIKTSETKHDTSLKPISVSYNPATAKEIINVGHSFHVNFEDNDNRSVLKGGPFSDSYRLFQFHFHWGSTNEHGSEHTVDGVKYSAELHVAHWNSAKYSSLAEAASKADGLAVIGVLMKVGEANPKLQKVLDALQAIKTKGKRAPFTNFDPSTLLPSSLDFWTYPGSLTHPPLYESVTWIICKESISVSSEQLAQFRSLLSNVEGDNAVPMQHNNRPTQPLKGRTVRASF

In the case of `CCCSc1c(F)c(F)c(S(N)(=O)=O)c(NC2CCCCCCC2)c1F`, the dissociation constant (Kd) (as a rule, the constant that tells how readily two partners part at equilibrium) on Carbonic anhydrase 1 amounted to 9.1 µM; at Carbonic anhydrase 2 it was 0.45 µM; on Carbonic anhydrase 7 [2], 0.51 µM; on Carbonic anhydrase 7 [3], 0.074 µM; at Carbonic anhydrase 9 [5], 0.027 µM; on Carbonic anhydrase 9 [6] it was 0.00017 µM. In addition, the Kd on Carbonic anhydrase 12 [7] was 0.4 µM; on Carbonic anhydrase 12 [8] it was 0.1 µM; on Carbonic anhydrase 13 [9], 0.033 µM; at Carbonic anhydrase 9 [13], 0.14 µM; on Carbonic anhydrase 12 [14] it was 2.6 µM; at Carbonic anhydrase 12 [15], 0.84 µM. The Kd on Carbonic anhydrase 9 [18] was 0.046 µM; at Carbonic anhydrase 9 [21], 0.019 µM; at Carbonic anhydrase 12 [22] it was 0.39 µM. In addition, on Carbonic anhydrase 7 [1], the “koff (dissociation rate constant)” value was found to be 1 ×10⁻² /s. Besides, the K is 2.9 ×10⁵ /M/s at Carbonic anhydrase 9 [4], 5.8 ×10⁴ /M/s on Carbonic anhydrase 9 [11], 1.6 ×10⁵ /M/s on Carbonic anhydrase 9 [16] and 3.3 ×10⁵ /M/s at Carbonic anhydrase 9 [19]. In addition, the outcome on Carbonic anhydrase 13 [10] was Active. Further, the “Dissociation rate constant (koff)” value at Carbonic anhydrase 9 [12] was 7.9 ×10⁻³ /s; on Carbonic anhydrase 9 [17], 7.2 ×10⁻³ /s; on Carbonic anhydrase 9 [20], 6.2 ×10⁻³ /s.
